The test system of data set [1] is UACC-903. Briefly: Antitumor activity in human UACC-903 cells xenografted in Harlan Sprague-Dawley athymic nude mouse assessed as reduction in tumor size at 0.76 uM, ip administered three times per week. The arrangement: scale not given: the % may be the effect or the level left. It counts as functional. The essentials:
(§1)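 Female athymic nude mice aged 4–6 weeks received 5×10^6 UACC 903 cells s.c. in 0.2 ml DMEM/10% FBS above both rib cages. After six days they were randomized (5 mice/group, 2 tumors/mouse) and dosed i.p. with 0.76 μmoles (3 ppm selenium) Mon/Wed/Fri; controls received DMSO vehicle. Caliper tumor volume (mm³) and body weight were recorded thrice weekly.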
In general terms: Xenograft models place foreign cells or tissue in a host animal.

A further data set concerns Caco-2. Put plainly: Cytotoxicity against human Caco-2 cells after 24 hrs by MTS assay. To be noted: Caco-2, 24 h. (Formazan colour is commonly taken as a measure of viable cells.)
Data set [2] relates to UACC-903. Put plainly: Antiproliferative activity against human UACC-903 cells assessed as BrdU incorporation after 24 hrs by ELISA relative to control. It counts as functional, cell-based. The essentials: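 UACC 903 cells, 5×10^3 per well, treated 24 h with DMSO vehicle or increasing concentrations of test agents. Proliferating cells were measured by BrdU incorporation with a BrdU ELISA kit. Values are expressed as percent of DMSO-treated cells, as the mean of three independent experiments with SEM.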
For orientation: Dividing cells build labelled thymidine or BrdU into new DNA.

The test system of data set [3] is UACC-903. Put plainly: Induction of apoptosis in human UACC-903 cells assessed as increase in caspase 3 activity after 24 hrs relative to control. It counts as functional, cell-based. In a few lines: (§2)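 Apoptosis was measured in UACC 903 cells seeded at 5×10^3 per well and treated 24 h with DMSO vehicle or increasing agent concentrations. Combined caspase-3/7 activity was read with the Apo-ONE homogeneous caspase-3/7 kit and reported as fold increase over vehicle-treated cells, averaged over three independent experiments with SEM.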

The subject of data set [4] is UACC-903. Briefly: Induction of apoptosis in human UACC-903 cells assessed as increase in caspase 7 activity after 24 hrs relative to control. It counts as functional, cell-based. In a few lines:
as §2

The subject of another data set is MDA-MB-231. Put plainly: Cytotoxicity against human MDA-MB-231 cells after 24 hrs by MTS assay. Conditions: MDA-MB-231, 24 h.
Data set [5] relates to UACC-903. Put plainly: Cytotoxicity against human UACC-903 cells assessed as decrease in cell viability after 24 hrs by MTS assay relative to control. It counts as functional, cell-based. Conditions: for IC50: UACC-903, 24 h. In a few lines: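 UACC 903 melanoma cells, 5×10^3 per well in DMEM with 10% FBS, were exposed after 24 h to DMSO or 5, 10 or 15 μM agent for 24 h. Viability was read by MTS tetrazolium reduction to formazan and expressed as percent of DMSO control, as the mean of three independent experiments with SEM.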

Another data set has as its system HT-1080. Put plainly: Cytotoxicity against human HT1080 cells after 24 hrs by MTS assay. To be noted: HT-1080, 24 h.
Another data set relates to T98G. Briefly: Cytotoxicity against human T98G cells after 24 hrs by MTS assay.
A further data set has as its system PC-3. Put plainly: Cytotoxicity against human PC-3 cells after 24 hrs by MTS assay. Conditions: PC-3, 24 h.
For data set [6], the system named is UACC-903. Briefly: Cytotoxicity against human UACC-903 cells after 24 hrs by MTS assay. To be noted: UACC-903, 24 h.
Data set [7] has as its system Mus musculus. Put plainly: Toxicity in human UACC-903 cells xenografted in Harlan Sprague-Dawley athymic nude mouse assessed as effect on body weight at 0.76 uM, ip administered three times per week. It counts as organism-based. Conditions: in vivo. In a few lines: as §1
Data set [8] deals with Mus musculus. Put plainly: Toxicity in human UACC-903 cells xenografted in Harlan Sprague-Dawley athymic nude mouse assessed as effect on body weight at 2.5 uM, ip administered three times per week. It counts as organism-based. To be noted: in vivo. The essentials: (§3)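 UACC 903 xenografts: 5×10^6 cells s.c. in 0.2 ml DMEM/10% FBS at both flanks of 4–6-week-old female athymic nude mice. From day six, mice were randomized (5/group, 2 tumors each) and given 2.5 μmoles i.p. three times weekly (Mon/Wed/Fri), with DMSO vehicle controls. Tumor size (calipers, mm³) and body weight were measured thrice weekly.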

Data set [9] has as its system UACC-903. Put plainly: Antitumor activity in human UACC-903 cells xenografted in Harlan Sprague-Dawley athymic nude mouse assessed as reduction in tumor size at 2.5 uM, ip administered three times per week. It counts as functional. Also noted: scale not given: the % may be the effect or the level left. The essentials:
as §3

Experimental findings from ChEMBL document CHEMBL1151732, “Synthesis and anticancer activity comparison of phenylalkyl isoselenocyanates with corresponding naturally occurring and synthetic isothiocyanates” (J Med Chem, 2008) are described below.

Activity calls are given as the source filed them. The calls are words filed in the database; no cut-off is given here.

With `[Se]=C=NCCCCc1ccccc1` [PHENYLBUTYL ISOSELENOCYANATE], the Activity in the data set with UACC-903 [1] is 30%; in the data set with UACC-903 [2], “Dose-dependent effect”; in the data set with UACC-903 [3], “Dose-dependent effect”; with UACC-903 [4], “Dose-dependent effect”; in the data set on UACC-903 [5], “Dose-dependent effect”; with Mus musculus [7], “Non-toxic”. Besides, the IC50 was found to be 12 µM with Caco-2; 21 µM with MDA-MB-231; 11 µM in the data set on HT-1080; 27 µM with T98G; 19 µM in the data set on PC-3; 10 µM with UACC-903 [6].
Take `CC(=O)NC(CSC(=S)NCCCCc1ccccc1)C(=O)O` (stereo not drawn): the 50% inhibitory concentration (IC50) in the data set on UACC-903 [5] and with UACC-903 [6] was 24 µM throughout.
With `[Se]=C=NCCc1ccccc1` [PHENETHYLISOSELENOCYANATE], the Activity is 30% with UACC-903 [1]; “Dose-dependent effect” in the data set with UACC-903 [2]; “Dose-dependent effect” in the data set with UACC-903 [3]; “Dose-dependent effect” in the data set with UACC-903 [4]; “Dose-dependent effect” with UACC-903 [5]; “Non-toxic” in the data set on Mus musculus [7]. Also, the 50% inhibitory concentration (IC50) worked out at 11 µM in the data set with Caco-2; 20 µM with MDA-MB-231; 12 µM with HT-1080; 24 µM in the data set on T98G; 16 µM in the data set on PC-3; 12 µM in the data set on UACC-903 [6].
`S=C=NCc1ccccc1` [BENZYL ISOTHIOCYANATE]: the result in the data set with UACC-903 [1] was inactive. The half-maximal inhibitory concentration (IC50) was 15 µM in the data set on Caco-2; 42 µM with MDA-MB-231; greater than 50 µM with HT-1080; greater than 100 µM in the data set on T98G; greater than 50 µM in the data set with PC-3; 15 µM with UACC-903 [6]. The Activity entry in the data set on UACC-903 [2] is “Dose-dependent effect”; in the data set with UACC-903 [3], “Dose-dependent effect”; in the data set with UACC-903 [4] it was “Dose-dependent effect”; in the data set on UACC-903 [5] it was “Dose-dependent effect”; in the data set with Mus musculus [8], “Non-toxic”; in the data set on UACC-903 [9] it was 40%.
In the case of `[Se]=C=NCCCCCCc1ccccc1` [PHENYLHEXYL ISOSELENOCYANATE], the Activity with UACC-903 [1] is 30%; in the data set with UACC-903 [2], “Dose-dependent effect”; in the data set on UACC-903 [3] it was “Dose-dependent effect”; with UACC-903 [4], “Dose-dependent effect”; in the data set on UACC-903 [5] it was “Dose-dependent effect”; in the data set with Mus musculus [7], “Non-toxic”. Besides, the IC50 in the data set on Caco-2 was 10 µM; in the data set with MDA-MB-231, 22 µM; in the data set with HT-1080, 12 µM; in the data set on T98G it was 23 µM; with PC-3, 14 µM; with UACC-903 [6], 10 µM.
Turning to `[Se]=C=NCc1ccccc1` [BENZYLISOSELENOCYANATE], the half-inhibitory concentration (IC50) in the data set on Caco-2 amounted to 13 µM; in the data set on MDA-MB-231 it was 29 µM; in the data set with HT-1080 it was 13 µM; in the data set on T98G, 43 µM; with PC-3 it was 24 µM; in the data set on UACC-903 [6], 16 µM. Moreover, the Activity entry in the data set with UACC-903 [2] was “Dose-dependent effect”; in the data set on UACC-903 [3], “Dose-dependent effect”; with UACC-903 [4], “Dose-dependent effect”; in the data set on UACC-903 [5], “Dose-dependent effect”; with Mus musculus [7], “Non-toxic”.
With `S=C=NCCCCc1ccccc1` [PHENYLBUTYL ISOTHIOCYANATE], the result with UACC-903 [1] was inactive. Further, the half-inhibitory concentration (IC50) stood at 27 µM in the data set on Caco-2; 27 µM in the data set with MDA-MB-231; 15 µM with HT-1080; 35 µM with T98G; 24 µM with PC-3; 16 µM with UACC-903 [6]. Besides, the Activity entry is “Dose-dependent effect” in the data set with UACC-903 [2]; “Dose-dependent effect” in the data set with UACC-903 [3]; “Dose-dependent effect” with UACC-903 [4]; “Dose-dependent effect” in the data set with UACC-903 [5]; “Non-toxic” in the data set with Mus musculus [8]; 40% in the data set on UACC-903 [9].
Consider `CC(=O)NC(CSC(=[Se])NCCCCc1ccccc1)C(=O)O` (stereo not drawn), for which the concentration for half-maximal inhibition (IC50) in the data set on UACC-903 [5] was found to be 10 µM; in the data set on UACC-903 [6], 17 µM.
As to `S=C=NCCc1ccccc1` [PHENETHYLISOTHIOCYANATE], the result with UACC-903 [1] was inactive. Moreover, the IC50 in the data set on Caco-2 was 14 µM; in the data set on MDA-MB-231, 38 µM; in the data set on HT-1080 it was 15 µM; in the data set with T98G it was greater than 100 µM; in the data set with PC-3, 24 µM; with UACC-903 [6], 12 µM. The Activity result is “Dose-dependent effect” with UACC-903 [2]; “Dose-dependent effect” in the data set on UACC-903 [3]; “Dose-dependent effect” in the data set on UACC-903 [4]; “Dose-dependent effect” in the data set with UACC-903 [5]; “Non-toxic” in the data set with Mus musculus [8]; 40% with UACC-903 [9].
Turning to `S=C=NCCCCCCc1ccccc1` [PHENYLHEXYL ISOTHIOCYANATE], the outcome in the data set with UACC-903 [1] was inactive. The concentration for half-maximal inhibition (IC50) in the data set on Caco-2 worked out at 49 µM; in the data set with MDA-MB-231, 24 µM; with HT-1080, 29 µM; with T98G, 26 µM; in the data set with PC-3 it was 17 µM; in the data set on UACC-903 [6], 15 µM. The Activity result is “Dose-dependent effect” in the data set on UACC-903 [2]; “Dose-dependent effect” in the data set on UACC-903 [3]; “Dose-dependent effect” in the data set with UACC-903 [4]; “Dose-dependent effect” in the data set with UACC-903 [5]; “Non-toxic” in the data set with Mus musculus [8]; 40% in the data set with UACC-903 [9].

A word on the IC50: it is the midpoint of a concentration-inhibition curve.
